Data set [1] relates to HVA Ca2+ currents in human MRGPRX1-expressing DRG neurons. In kind it is cell-based, mouse. The note with it: DRG neurons from MrgprX1 mice.
In data set [2] the target is T1, human MRGPRX1 (Homo sapiens, UniProt Q96LB2). In kind it is cell-based. The note with it: for agonist type at human MRGPRX1: HTS hits, FLIPR calcium 4 Assay Kit; for ligand efficiency (LE): human MRGPRX1 agonists; for fold decrease in agonist potency as compared to 5a: relative to 5a; for agonist activity at MRGPRX1: at concentrations up to 100 μM. Put shortly: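 HEK293 cells stably expressing human MrgprX1 were plated at 25,000 cells/well and grown 2 days. They were loaded with 2 μM Fluo 4AM and 1% Trypan Red in HBSS for 50 min at 37°C, then equilibrated 10 min at room temperature. Serial dilutions in HBSS were added, with BAM 8–22 as positive and HBSS as negative control. FLIPR imaging ran 2 min; read-out was maximum minus minimum fluorescence.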
T1 sequence (Q96LB2 whole entry): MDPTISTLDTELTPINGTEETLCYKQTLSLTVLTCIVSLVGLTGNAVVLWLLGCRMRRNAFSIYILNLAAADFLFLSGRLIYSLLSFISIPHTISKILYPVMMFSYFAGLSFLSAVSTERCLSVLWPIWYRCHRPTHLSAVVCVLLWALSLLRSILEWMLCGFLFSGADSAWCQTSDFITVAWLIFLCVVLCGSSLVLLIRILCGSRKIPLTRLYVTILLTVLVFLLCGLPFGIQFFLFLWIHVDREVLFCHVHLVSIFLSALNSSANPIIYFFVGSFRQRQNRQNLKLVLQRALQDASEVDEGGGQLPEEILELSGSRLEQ

Data set [3] deals with δ-, μ- and κ-opioid receptors. The data set can be described thus: Selectivity of MRGPRX1 agonists over opioid receptors. The data set is classed as binding. To be noted: MRGPRX1 versus δ-.
Data set [4] can be described thus: Metabolic stability in mouse liver microsomes. The data set is classed as in vitro ADME.
The target in data set [5] is T2, mouse MRGPRC11 (Mus musculus, UniProt Q8CIP3).
T2 sequence (Q8CIP3 1-322): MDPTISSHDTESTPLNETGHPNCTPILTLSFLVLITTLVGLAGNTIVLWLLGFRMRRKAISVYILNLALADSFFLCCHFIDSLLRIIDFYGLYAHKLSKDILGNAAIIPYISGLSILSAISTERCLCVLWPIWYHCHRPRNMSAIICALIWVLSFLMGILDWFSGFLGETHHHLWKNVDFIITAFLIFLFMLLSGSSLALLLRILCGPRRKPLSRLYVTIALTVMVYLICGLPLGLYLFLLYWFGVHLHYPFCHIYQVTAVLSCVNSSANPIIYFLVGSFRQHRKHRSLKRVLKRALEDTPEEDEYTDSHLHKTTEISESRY
The data set can be described thus: Agonist activity at mouse MRGPRC11. In kind it is cell-based. The note with it: even at concentration of 40 μM.

The target of data set [6] is T2, mouse MRGPRC11. The note with it: cited from earlier work.
The subject of the next data set is rat MRGPRC. To be noted: cited from earlier work.
In another data set the test system is neuropathic pain. To be noted: rodent models of neuropathic pain; cited from earlier work.
The target in data set [7] is T1, human MRGPRX1. To be noted: cited from earlier work.
The test system of data set [8] is mechanical and thermal hyperalgesia. To be noted: intrathecal (spinal cord) injection, rats; cited from earlier work.
Data set [9] has the same test system. The note with it: intrathecal (spinal cord) injection, mice; cited from earlier work.

The values below come from publication PMC10079166 (Journal of medicinal chemistry, 2019).

“Also recorded” adds a separate entry of the source. Read-outs that look alike come from different tables or passages of the source. Non-standard residues stand in square brackets, D forms with d. Residues, ends and D or L forms follow the SMILES beside them. dPhe(4-guanidino) = N=C(N)Nc1ccc(C[C@@H](N)C(=O)O)cc1

For orientation: half-life means the time needed for the level to fall by half in the phase considered.

Take `COc1cc(CNc2ccc(C(=N)N)cc2)ccc1OCc1ccccc1` [Compound 5a, 4-(4-(Benzyloxy)-3-methoxybenzylamino)benzimidamide]: the “inhibitory effect on HVA Ca2+ currents” value in data set [1] (bath application of 10 μM) is “inhibited HVA Ca^2+ currents”. At human MRGPRX1 [2], the “agonist type at human MRGPRX1” value was “full agonists” and the “ligand efficiency (LE)” value was 0.32–0.33.
Turning to `COc1cc(CNc2cccc(C(=N)N)c2)ccc1OCc1ccccc1` [Compound 5b, 3-(4-(Benzyloxy)-3-methoxybenzylamino)benzimidamide], the “fold decrease in agonist potency as compared to 5a” value (from here on “fold decrease in agonist potency”) at human MRGPRX1 [2] was determined as 6 fold.
Consider `COc1cc(CNc2ccccc2C(=N)N)ccc1OCc1ccccc1` [Compound 5c, 2-(4-(Benzyloxy)-3-methoxybenzylamino)benzimidamide], for which the “inhibitory effect on HVA Ca2+ currents” value in [1] (bath application of 10 μM) is recorded as “no inhibitory effects”. In addition, at human MRGPRX1 [2], the “agonist activity at MRGPRX1” value is “negligible agonist activity” and the “fold decrease in agonist potency” value is more than 100 fold.
As for `COc1cc(CNc2ccc(C(=N)N)cc2)ccc1OCc1cccnc1` [Compound 5d, 4-(3-Methoxy-4-(pyridin-3-ylmethoxy)benzylamino)benzimidamide], the “fold decrease in agonist potency” value at human MRGPRX1 [2] is recorded as 10 fold.
Take `CCCCS(=O)(=O)Nc1cc(C)ccc1Oc1ccc(C(=N)N)cc1` [Compound 11a, 4-(2-(Butylsulfonamido)-4-methylphenoxy)benzimidamide]: at human MRGPRX1 [2], the “agonist type at human MRGPRX1” value is reported as “full agonists” and the “ligand efficiency (LE)” value was 0.32–0.33.
Take `COc1ccccc1S(=O)(=O)Nc1ccc(C)cc1Oc1ccc2c(N)nccc2c1` [Compound 16, N-(2-(1-Aminoisoquinolin-6-yloxy)-4-methylphenyl)-2-methoxybenzenesulfonamide]: the “selectivity over all three opioid receptors” value in data set [3] is not below 50 fold. Moreover, the half-life in data set [4] was less than 15 min. The “activity against mouse MRGPRC11” value on mouse MRGPRC11 [5] was “inactive”.
Consider `COc1ccccc1S(=O)(=O)Nc1ccc(C)cc1Oc1ccc2sc(N)nc2c1` [Compound 19, N-(2-(2-Aminobenzo[d]thiazol-5-yloxy)-4-methylphenyl)-2-methoxybenzenesulfonamide], for which the “agonist activity at MRGPRX1” value on human MRGPRX1 [2] is “negligible agonist activity; also recorded: no agonist activity”.
On to `NC(=O)[C@H](Cc1ccccc1)NC(=O)[C@H](N)Cc1ccc(N=C(N)N)cc1` [JHU-58] (H-[dPhe(4-guanidino)]-Phe-NH2), for which the “agonist activity at mouse MRGPRC11” value at mouse MRGPRC11 [6] was “full agonist activity”. The “agonist activity at rat MRGPRC” value in the data set on rat MRGPRC is “full agonist activity”. Besides, the “analgesic effects” value with neuropathic pain is “exhibits analgesic effects”. Besides, the “agonist activity at human MRGPRX1” value on human MRGPRX1 [7] (introduction) was “negligible agonist activity”.
On to BAM8-22, for which the “inhibitory effect on HVA Ca2+ currents” value in data set [1] (bath application of 5 μM) was “inhibited HVA Ca^2+ currents”. In addition, the “agonist activity at mouse MRGPRC11” value at mouse MRGPRC11 [6] is “full agonist activity”. The “effect on mechanical and thermal hyperalgesia” value was “attenuate both mechanical and thermal hyperalgesia” in data set [8]; “attenuate both mechanical and thermal hyperalgesia” in [9]. The “agonist activity at rat MRGPRC” value in the data set on rat MRGPRC is recorded as “full agonist activity”. The “agonist activity at human MRGPRX1” value on human MRGPRX1 [7] is “full agonist activity”.
